Data as given in ChEMBL document CHEMBL1146219, “Synthesis and evaluation of novel radioiodinated benzamides for malignant melanoma” (J Med Chem, 2007).

Columns and labels:
Details in all cases: in vivo
Blood [1] = experiment: Biodistribution in blood of B16F0 tumor bearing C57BL/6J mouse at 0.37-0.74 MBq, iv after 24 hrs; format: ADME, organism-based
Summary of the method: (§1)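 Female C57BL/6J mice (15-18 g) were given B16F0 cells subcutaneously in the left flank (0.1 mL of 3 × 10⁶ viable cells/mL in Ca²⁺/Mg²⁺-free PBS) at 6-7 weeks and used after ten days. [¹²³I]benzamide (0.37-0.74 MBq, 100 µL, saline) was injected via the tail vein. Groups of n = 5 were killed by CO₂ and cervical dislocation. Organs were weighed and γ-counted, and the carcass was counted too.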

[2] = Biodistribution in melanoma of B16F0 tumor bearing C57BL/6J mouse at 0.37-0.74 MBq, iv after 1 hr; format: ADME, organism-based, B16-F0; summary of the method: as §1
[3] = Biodistribution in melanoma of B16F0 tumor bearing C57BL/6J mouse at 0.37-0.74 MBq, iv after 6 hrs; format: ADME, organism-based, B16-F0
Summary of the method: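 Female C57BL/6J mice (15-18 g) carrying s.c. B16F0 flank tumors (0.1 mL of 3 × 10⁶ viable cells per mL in Ca²⁺/Mg²⁺-free PBS, inoculated at 6-7 weeks, used 10 days later). [¹²³I]tracer 0.37-0.74 MBq in saline, 100 µL, tail-vein i.v. Groups of n = 5 killed at 1-72 h. Organs weighed and γ-counted, carcass activity also counted, values as %ID/g.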

[4] = Biodistribution in melanoma of B16F0 tumor bearing C57BL/6J mouse at 0.37-0.74 MBq, iv after 24 hrs; format: ADME, organism-based, B16-F0; summary of the method: as §1
Liver [5] = experiment: Biodistribution in liver of B16F0 tumor bearing C57BL/6J mouse at 0.37-0.74 MBq, iv after 1 hr; format: ADME, organism-based; summary of the method: as §1
Liver [6] = experiment: Biodistribution in liver of B16F0 tumor bearing C57BL/6J mouse at 0.37-0.74 MBq, iv after 6 hrs; format: ADME, organism-based; summary of the method: as §1
Liver [7] = experiment: Biodistribution in liver of B16F0 tumor bearing C57BL/6J mouse at 0.37-0.74 MBq, iv after 24 hrs; format: ADME, organism-based; summary of the method: as §1
Kidney [8] = experiment: Biodistribution in kidney of B16F0 tumor bearing C57BL/6J mouse at 0.37-0.74 MBq, iv after 1 hr; format: ADME, organism-based; summary of the method: as §1
Kidney [9] = experiment: Biodistribution in kidney of B16F0 tumor bearing C57BL/6J mouse at 0.37-0.74 MBq, iv after 6 hrs; format: ADME, organism-based; summary of the method: as §1
Kidney [10] = experiment: Biodistribution in kidney of B16F0 tumor bearing C57BL/6J mouse at 0.37-0.74 MBq, iv after 24 hrs; format: ADME, organism-based; summary of the method: as §1
Lung [11] = experiment: Biodistribution in lung of B16F0 tumor bearing C57BL/6J mouse at 0.37-0.74 MBq, iv after 1 hr; format: ADME, organism-based; summary of the method: as §1
Lung [12] = experiment: Biodistribution in lung of B16F0 tumor bearing C57BL/6J mouse at 0.37-0.74 MBq, iv after 6 hrs; format: ADME, organism-based; summary of the method: as §1
Lung [13] = experiment: Biodistribution in lung of B16F0 tumor bearing C57BL/6J mouse at 0.37-0.74 MBq, iv after 24 hrs; format: ADME, organism-based; summary of the method: as §1
Heart [14] = experiment: Biodistribution in heart of B16F0 tumor bearing C57BL/6J mouse at 0.37-0.74 MBq, iv after 1 hr; format: ADME, organism-based; summary of the method: as §1
Heart [15] = experiment: Biodistribution in heart of B16F0 tumor bearing C57BL/6J mouse at 0.37-0.74 MBq, iv after 6 hrs; format: ADME, organism-based; summary of the method: as §1
Heart [16] = experiment: Biodistribution in heart of B16F0 tumor bearing C57BL/6J mouse at 0.37-0.74 MBq, iv after 24 hrs; format: ADME, organism-based; summary of the method: as §1
Brain [17] = experiment: Biodistribution in brain of B16F0 tumor bearing C57BL/6J mouse at 0.37-0.74 MBq, iv after 1 hr; format: ADME, organism-based; summary of the method: as §1
Brain [18] = experiment: Biodistribution in brain of B16F0 tumor bearing C57BL/6J mouse at 0.37-0.74 MBq, iv after 6 hrs; format: ADME, organism-based; summary of the method: as §1
Brain [19] = experiment: Biodistribution in brain of B16F0 tumor bearing C57BL/6J mouse at 0.37-0.74 MBq, iv after 24 hrs; format: ADME, organism-based; summary of the method: as §1
Blood [20] = experiment: Biodistribution in blood of B16F0 tumor bearing C57BL/6J mouse at 0.37-0.74 MBq, iv after 1 hr; format: ADME, organism-based; summary of the method: as §1
Blood [21] = experiment: Biodistribution in blood of B16F0 tumor bearing C57BL/6J mouse at 0.37-0.74 MBq, iv after 6 hrs; format: ADME, organism-based; summary of the method: as §1

Compound	Drug uptake (Blood [1])	Drug uptake [2]	Drug uptake [3]	Drug uptake [4]	Drug uptake (Liver [5])	Drug uptake (Liver [6])	Drug uptake (Liver [7])	Drug uptake (Kidney [8])	Drug uptake (Kidney [9])	Drug uptake (Kidney [10])	Drug uptake (Lung [11])	Drug uptake (Lung [12])	Drug uptake (Lung [13])	Drug uptake (Heart [14])	Drug uptake (Heart [15])	Drug uptake (Heart [16])	Drug uptake (Brain [17])	Drug uptake (Brain [18])	Drug uptake (Blood [20])	Drug uptake (Blood [21])	also measured
O=C(NCCCCN1CC2CCC1C2)c1ccc([123I])cc1 (centres undefined)	0.03 % ID/g	3.8 % ID/g	3.5 % ID/g	3.4 % ID/g	43.2 % ID/g	27 % ID/g	3.5 % ID/g	15.2 % ID/g	4.9 % ID/g	0.59 % ID/g	6.9 % ID/g	2.1 % ID/g	0.4 % ID/g	1.05 % ID/g	0.44 % ID/g	0.13 % ID/g	0.1 % ID/g	0.06 % ID/g	0.48 % ID/g	0.24 % ID/g	Drug uptake (Brain [19]): 0.01 % ID/g
CCN(CC)CCNC(=O)c1cc([123I])c(NS(C)(=O)=O)cc1OC	0.01 % ID/g	5.4 % ID/g	3.6 % ID/g	1.7 % ID/g	2.3 % ID/g	1.2 % ID/g	0.28 % ID/g	1.3 % ID/g	0.49 % ID/g	0.06 % ID/g	0.67 % ID/g	0.38 % ID/g	0.03 % ID/g	0.42 % ID/g	0.19 % ID/g	0.04 % ID/g	0.05 % ID/g	0.02 % ID/g	0.77 % ID/g	0.49 % ID/g	–
CCN(CC)CCNC(=O)c1ccccc1[123I]	0.06 % ID/g	7.1 % ID/g	8.8 % ID/g	3 % ID/g	6.8 % ID/g	0.73 % ID/g	0.1 % ID/g	6.8 % ID/g	0.76 % ID/g	0.06 % ID/g	4.5 % ID/g	0.82 % ID/g	0.09 % ID/g	2 % ID/g	0.4 % ID/g	0.07 % ID/g	1.3 % ID/g	0.11 % ID/g	1.9 % ID/g	1.2 % ID/g	Drug uptake (Brain [19]): 0.01 % ID/g
COc1cc(NC(C)=O)c([123I])cc1C(=O)NCCCCN1CC2CCC1C2 (centres undefined)	0.02 % ID/g	3.4 % ID/g	2.8 % ID/g	1.4 % ID/g	7.1 % ID/g	0.8 % ID/g	0.19 % ID/g	3.7 % ID/g	0.67 % ID/g	0.03 % ID/g	2.6 % ID/g	0.68 % ID/g	0.04 % ID/g	0.94 % ID/g	0.3 % ID/g	0.03 % ID/g	0.08 % ID/g	0.03 % ID/g	1.92 % ID/g	0.78 % ID/g	–
CCCN(CCC)CCCCNC(=O)c1ccc([123I])cc1	0.08 % ID/g	6.2 % ID/g	7.5 % ID/g	6.9 % ID/g	49.1 % ID/g	33 % ID/g	2.9 % ID/g	8.6 % ID/g	5.4 % ID/g	0.52 % ID/g	8.2 % ID/g	3.9 % ID/g	0.39 % ID/g	1.9 % ID/g	0.81 % ID/g	0.12 % ID/g	0.5 % ID/g	0.17 % ID/g	0.52 % ID/g	0.35 % ID/g	Drug uptake (Brain [19]): 0.04 % ID/g
CCCCNCCCCNC(=O)c1cc([123I])c(NC(C)=O)cc1OC	0.05 % ID/g	3.4 % ID/g	3.4 % ID/g	2.2 % ID/g	6 % ID/g	1.3 % ID/g	0.45 % ID/g	3.26 % ID/g	0.46 % ID/g	0.05 % ID/g	2 % ID/g	0.45 % ID/g	0.04 % ID/g	0.64 % ID/g	0.28 % ID/g	0.06 % ID/g	0.04 % ID/g	0.02 % ID/g	0.84 % ID/g	0.47 % ID/g	–
O=C(NC1CCN(CCO)CC1)c1ccc([123I])cc1	0.04 % ID/g	5.9 % ID/g	11.7 % ID/g	9.2 % ID/g	17.1 % ID/g	9.2 % ID/g	5.4 % ID/g	10.6 % ID/g	3.2 % ID/g	1.2 % ID/g	17.8 % ID/g	4.7 % ID/g	1.44 % ID/g	3.1 % ID/g	0.93 % ID/g	0.49 % ID/g	1 % ID/g	0.46 % ID/g	1 % ID/g	0.21 % ID/g	Drug uptake (Brain [19]): 0.15 % ID/g
CCCN(CCC)CCCCNC(=O)c1cc([123I])c(NC(C)=O)cc1OC	0.15 % ID/g	8 % ID/g	6.8 % ID/g	5.1 % ID/g	7.3 % ID/g	1.8 % ID/g	0.64 % ID/g	14.1 % ID/g	1 % ID/g	0.18 % ID/g	1.7 % ID/g	0.8 % ID/g	0.14 % ID/g	0.93 % ID/g	0.49 % ID/g	0.14 % ID/g	0.07 % ID/g	0.05 % ID/g	1.7 % ID/g	1.1 % ID/g	Drug uptake (Brain [19]): 0.01 % ID/g
CCN(CC)CCNC(=O)c1cc([123I])c(NS(=O)(=O)c2ccc(C)cc2)cc1OC	0.05 % ID/g	4.2 % ID/g	2.6 % ID/g	1.4 % ID/g	3.8 % ID/g	1.5 % ID/g	0.21 % ID/g	1.2 % ID/g	0.36 % ID/g	0.06 % ID/g	0.62 % ID/g	0.22 % ID/g	0.05 % ID/g	0.28 % ID/g	0.11 % ID/g	0.03 % ID/g	0.03 % ID/g	–	0.74 % ID/g	0.33 % ID/g	–
